We go through 15 molecules from ChEMBL document CHEMBL4699638, “A Multipronged Approach Establishes Covalent Modification of β-Tubulin as the Mode of Action of Benzamide Anti-cancer Toxins” (J Med Chem, 2020).

Experiment [1] can be described thus: (§1) Anticancer activity against mouse 319N1 cells assessed as reduction in cell viability measured after 72 hrs by celltiter-glo assay. Format: functional, cell-based. The note with it: 319N1, 72 h. The essentials: (§2)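 Cells seeded in duplicate at 10,000 per well in DMEM with 5% FBS and incubated overnight. Compounds were then added as a 10-point dose response. After 72 h, viability was read by CellTiter-Glo luminescence, with the reagent diluted 1:1 in PBS/1% Triton-X. Values were normalized to DMSO-treated cells and IC50 was derived from curve fitting.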

A further experiment deals with 518T2. The experiment is described as follows: Binding affinity to beta-tubulin in mouse 518T2 cells at 0.1 to 50 uM measured after 1.5 hrs using Alexa Fluor 532 dye by copper-mediated click reaction based SDS PAGE analysis. Format: cell-based. As to conditions: dose microM 0.1-50, time 1.5 hrs. Summed up: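 Competition assay in 518T2 cells (1 million per well, DMEM with 5% FBS). Test analogs in DMSO were dispensed first at 100 nM to 50 μM and the cells plated onto them. The next day, alkyne probe (5 μM) was added for 1.5 h at 37 °C. Lysis was in 1% SDS HEPES buffer, followed by a click reaction with fluorescent azide, SDS-PAGE, and EC50 from displacement of the p50 band.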

Experiment [2] deals with 319N1. The experiment is described as follows: Anticancer activity against Msh2-deficient mouse 319N1 cells assessed as reduction in cell viability measured after 72 hrs by celltiter-glo assay. Format: functional, cell-based. The essentials: as §2
The test system of experiment [3] is 319N1. The experiment is described as follows: Anticancer activity against mouse 319N1 clone E cells assessed as reduction in cell viability measured after 72 hrs by celltiter-glo assay. Format: functional, cell-based. Summed up: as §2
The test system of experiment [4] is 319N1. The experiment is described as follows: Anticancer activity against mouse 319N1 clone C cells assessed as reduction in cell viability measured after 72 hrs by celltiter-glo assay. Format: functional, cell-based. Summed up: as §2
For experiment [5], the system named is 319N1. The experiment is described as follows: Anticancer activity against mouse 319N1 clone B cells assessed as reduction in cell viability measured after 72 hrs by celltiter-glo assay. Format: functional, cell-based. Summed up:
as §2

Experiment [6] has as its system 319N1. The experiment can be described thus: Anticancer activity against mouse 319N1 clone A cells assessed as reduction in cell viability measured after 72 hrs by celltiter-glo assay. Format: functional, cell-based. Summed up:
as §2

Experiment [7] has as its system 319N1. The experiment can be described thus: Anticancer activity against mouse 319N1 clone D cells assessed as reduction in cell viability measured after 72 hrs by celltiter-glo assay. Format: functional, cell-based. The essentials: as §2
For experiment [8], the system named is 319N1. The description is as §1. Format: functional, cell-based. The essentials:
as §2

Activity calls are given as the source filed them. The calls are words filed in the database; no cut-off is given here.

For the molecule `N#Cc1cccc(N2CCN(C(=O)c3ccc(Cl)c([N+](=O)[O-])c3)CC2)c1`, the IC50 in experiment [1] turned out to be 0.593 µM. Turning to `O=C(c1ccc(Cl)c([N+](=O)[O-])c1)N1CCN(c2ccccc2Cl)CC1`, the 50% inhibitory concentration (IC50) in experiment [1] amounted to 2.95 µM. The “beta-tubulin binding (probe competition, active/inactive)” value in the experiment with 518T2 was “Active”. Taken in the same sequence, the figures for `COc1cccc(N2CCN(C(=O)c3ccc(Cl)c([N+](=O)[O-])c3)CC2)c1` were 1.56 µM and “Active”. For the molecule `CC[C@]1(O)C[C@H]2CN(CCc3c([nH]c4ccccc34)[C@@](C(=O)OC)(c3cc4c(cc3OC)N(C=O)[C@H]3[C@@](O)(C(=O)OC)[C@H](OC(C)=O)[C@]5(CC)C=CCN6CC[C@]43[C@@H]65)C2)C1`, the “beta-tubulin binding (probe competition, active/inactive)” value with 518T2 is “inactive”. For `O=C(c1ccc(Cl)c([N+](=O)[O-])c1)N1CCN(c2ccccc2F)CC1`, the IC50 in [1] was determined as 7.94 µM.

On to `Cc1ccc(Cl)cc1N1CCN(C(=O)c2ccc(F)c([N+](=O)[O-])c2)CC1`, for which the “beta-tubulin binding (probe competition, active/inactive)” value in the experiment with 518T2 is “Active”.

In the case of `Cc1ccc(N2CCN(C(=O)c3ccc(Cl)c([N+](=O)[O-])c3)CC2)c(C)c1`, the IC50 in [1] turned out to be 6.99 µM. Turning to `COc1cc([C@@H]2c3cc4c(cc3[C@@H](O[C@@H]3O[C@@H]5CO[C@@H](C)O[C@H]5[C@H](O)[C@H]3O)[C@H]3COC(=O)[C@H]23)OCO4)cc(OC)c1O`, the result in the experiment with 319N1 [2], in the experiment with 319N1 [3], in the experiment on 319N1 [4], in the experiment with 319N1 [5], in the experiment on 319N1 [6] and with 319N1 [7] was Active. For `Cc1cccc(N2CCN(C(=O)c3ccc(Cl)c([N+](=O)[O-])c3)CC2)c1`, in [1], the IC50 was found to be 1.42 µM. Further, in the experiment on 518T2, the “beta-tubulin binding (probe competition, active/inactive)” value is “Active”. As for `O=C(c1ccc(Cl)cc1)N1CCN(c2ccccc2)CC1`, in the experiment on 319N1 [8], the result was inactive. Turning to `O=C(c1ccc(Cl)c([N+](=O)[O-])c1)N1CCN(c2cc(Cl)ccc2Cl)CC1`, the IC50 in experiment [1] was 0.458 µM. As to `O=C(c1ccc(Cl)c([N+](=O)[O-])c1)N1CCN(c2cccc(Cl)c2)CC1`, the IC50 in [1] is 0.694 µM.

`Cc1ccc(Cl)cc1N1CCN(C(=O)c2ccc(Cl)cc2[N+](=O)[O-])CC1`: in [1], the IC50 amounted to 17 µM.

Turning to `COc1ccc(N2CCN(C(=O)c3ccc(Cl)c([N+](=O)[O-])c3)CC2)cc1`, the IC50 in experiment [1] was 40.3 µM. The same measure, in the same setting: in the case of `Cc1ccc(Cl)cc1N1CCN(C(=O)c2cccc([N+](=O)[O-])c2Cl)CC1` it was 12.4 µM.
